Assay type in all cases: functional
In test [1] the test system is Bacillus cereus. The test can be described thus: Antibacterial activity against Bacillus cereus ATCC 7064 after 24 hrs by broth micro dilution method. To be noted: ATCC 7064, 24 h.
The subject of test [2] is Proteus vulgaris. The test can be described thus: Antibacterial activity against Proteus vulgaris ATCC 8427 after 24 hrs by broth micro dilution method. To be noted: ATCC 8427, 24 h.
Test [3] has as its system Mycolicibacterium smegmatis. The test can be described thus: Antibacterial activity against Mycobacterium smegmatis CCM 2067 after 24 hrs by broth micro dilution method. Conditions: CCM 2067, 24 h.
The test system of test [4] is Pseudomonas aeruginosa. Nature of the test: Antibacterial activity against Pseudomonas aeruginosa ATCC 27853 after 24 hrs by broth micro dilution method. Conditions: ATCC 27853, 24 h.
In test [5] the test system is Candida albicans. Nature of the test: Antifungal activity against Candida albicans ATCC 10231 after 24 hrs by broth micro dilution method. Conditions: ATCC 10231, 24 h. In a few lines:
(§1)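 Broth microdilution was run in cation-adjusted Mueller Hinton Broth. Compounds were dissolved in DMSO at 2 mg mL^-1 and serially diluted two-fold. Yeast precultures were grown in Malt Extract Broth for 48 h. The final inoculum was about 10⁶ cfu mL^-1, and plates were incubated at 37 °C for 24 h. The MIC was read from this series.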

The test system of test [6] is Debaryomyces hansenii. The test can be described thus: Antifungal activity against Debaryomyces hansenii DSM 70238 after 24 hrs by broth micro dilution method. To be noted: DSM 70238, 24 h. In a few lines:
as §1

Test [7] can be described thus: Cytotoxicity against human 23132/87 cells assessed as cell viability at 10 uM after 24 hrs by MTT assay. Conditions: 23132-87, 24 h, read-out: Activity. In short, it runs like this:
(§2)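 Cells were seeded at 3.10³–5.10³ per well in RPMI 1640 with 10% FBS, 4 mM L-glutamine and penicillin/streptomycin, then held 24 h at 37 °C under 5% CO₂. Ligands (DMSO, final 0.5% v/v) were added at 0.1–100 for 24 or 48 h. MTT was added for 4 h and dissolved in 50% DMF/5% SDS. A570 was read, and cytotoxicity was calculated as 100×(OD treated/OD untreated).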
(In general: Formazan colour is commonly taken as a measure of viable cells.)

The nature of test [8]: Cytotoxicity against human 23132/87 cells assessed as cell viability at 0.1 uM after 48 hrs by MTT assay. Conditions: 23132-87, 48 h, read-out: Activity. In a few lines: as §2
Test [9] in a line: Cytotoxicity against human 23132/87 cells assessed as cell viability at 1 uM after 48 hrs by MTT assay. To be noted: 23132-87, 48 h, read-out: Activity. In short, it runs like this:
as §2

Test [10] can be described thus: Cytotoxicity against human 23132/87 cells assessed as cell viability at 10 uM after 48 hrs by MTT assay. Conditions: 23132-87, 48 h, read-out: Activity. In short, it runs like this:
as §2

Test [11] has as its system A549. The test can be described thus: Cytotoxicity against human A549 cells assessed as cell viability at 0.1 uM after 24 hrs by MTT assay. To be noted: A549, 24 h, read-out: Activity. In a few lines:
as §2

The test system of test [12] is Staphylococcus aureus. The test can be described thus: Antibacterial activity against Staphylococcus aureus ATCC 6538 after 24 hrs by agar disk diffusion assay. In short, it runs like this:
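Disk diffusion with sterile 6 mm discs loaded with DMSO solutions of the test agents and placed on inoculated agar. Bacteria were pre-grown in Nutrient Broth at 30 °C for 24 h, and plates were incubated at 35 °C for 24 h. Each plate carried a reference antibiotic disc matched to the organism, and a DMSO-only solvent control was run.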
(In general: In agar diffusion tests the substance spreads into inoculated agar from a disc or well.)

In test [13] the test system is Kluyveromyces marxianus. Nature of the test: Antifungal activity against Kluyveromyces fragilis NRRL 2415 after 72 hrs by agar disk diffusion assay. In a few lines: (§3)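 Sterile 6 mm paper discs were loaded with ligand solution freshly prepared in DMSO and placed on inoculated agar. The inoculum came from broth cultures: bacteria in Nutrient Broth at 30 °C for 24 h, yeasts in Malt Extract Broth for 48 h. Plates were incubated at 35 °C for 24 h (bacteria) or 25 °C for 72 h (yeasts). A DMSO solvent control and a reference antibiotic disc were included on each plate.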

In test [14] the test system is Candida albicans. The test can be described thus: Antifungal activity against Candida albicans ATCC 10231 after 72 hrs by agar disk diffusion assay. In short, it runs like this: as §3
The test system of test [15] is Hanseniaspora guilliermondii. Nature of the test: Antifungal activity against Hanseniaspora guilliermondii DSM 3432 after 72 hrs by agar disk diffusion assay. In short, it runs like this: as §3

Broadly, the MIC is the lowest concentration found to suppress growth.

Each structure is given as a SMILES string. In brackets after ≈: the same amount, converted by molar mass.

For `O=C1CCSCCC(=O)Nc2nc(nc(-c3ccccc3)n2)NC(=O)CCSCCC(=O)Nc2nc(nc(-c3ccccc3)n2)N1`, the MIC in [1] was 12.5 µg/mL (≈ 19 µM); in test [2] it was 25 µg/mL (≈ 37.9 µM); in test [3], 50 µg/mL (≈ 75.9 µM); in test [4], 25 µg/mL (≈ 37.9 µM); in [5], 3.12 µg/mL (≈ 4.74 µM); in test [6] it was 3.12 µg/mL (≈ 4.74 µM). The viability at 10 µM in test [7] and in [10] was over 86% in each case. Further, the viability at 0.1 µM in test [8] and in [11] was over 86% throughout. Also, in test [9], the viability at 1 µM is over 86%. Also, the “inhibition zone (IZ)” value is 10 mm in [12], 16 mm in test [13], 19 mm in test [14] and 19 mm in test [15].

Regarding `O=C1CCSSCCC(=O)Nc2nc(nc(-c3ccccc3)n2)NC(=O)CCSSCCC(=O)Nc2nc(nc(-c3ccccc3)n2)N1`, the MIC was 6.25 µg/mL (≈ 8.65 µM) in test [1]; 12.5 µg/mL (≈ 17.3 µM) in [2]; 25 µg/mL (≈ 34.6 µM) in test [3]; 25 µg/mL (≈ 34.6 µM) in test [4]; 3.12 µg/mL (≈ 4.32 µM) in test [5]; 1.56 µg/mL (≈ 2.16 µM) in test [6]. The viability at 10 µM in [7] and in test [10] was over 86% throughout. In addition, the viability at 0.1 µM in [8] and in test [11] was over 86% in each case. Besides, in [9], the viability at 1 µM was over 86%. Also, the “inhibition zone (IZ)” value in test [12] stood at 12 mm; in test [13], 21 mm; in test [14], 19 mm; in test [15], 22 mm.

As for `O=C1CSCC(=O)Nc2nc(nc(-c3ccccc3)n2)NC(=O)CSCC(=O)Nc2nc(nc(-c3ccccc3)n2)N1`, the MIC in test [1] is 6.25 µg/mL (≈ 10.4 µM); in [2], 12.5 µg/mL (≈ 20.7 µM); in test [3] it was 25 µg/mL (≈ 41.5 µM); in test [4] it was 50 µg/mL (≈ 83 µM); in [5] it was 6.25 µg/mL (≈ 10.4 µM); in test [6], 3.12 µg/mL (≈ 5.19 µM). Further, the viability at 10 µM in [7] and in test [10] was over 86% in each case. In addition, the viability at 0.1 µM in [8] and in [11] was over 86% in each case. Besides, the viability at 1 µM in test [9] was over 86%. Moreover, the “inhibition zone (IZ)” value in test [12] amounted to 12 mm; in test [13], 15 mm; in test [14], 16 mm; in [15] it was 20 mm.

With `O=C1CSSCC(=O)Nc2nc(nc(-c3ccccc3)n2)NC(=O)CSSCC(=O)Nc2nc(nc(-c3ccccc3)n2)N1`, the MIC was found to be 3.12 µg/mL (≈ 4.69 µM) in test [1]; 25 µg/mL (≈ 37.5 µM) in [2]; 25 µg/mL (≈ 37.5 µM) in [3]; 25 µg/mL (≈ 37.5 µM) in [4]; 3.12 µg/mL (≈ 4.69 µM) in test [5]; 1.56 µg/mL (≈ 2.34 µM) in [6]. Further, the viability at 10 µM in test [7] and in test [10] was over 86% each time. Moreover, the viability at 0.1 µM in test [8] and in test [11] was over 86% throughout. The viability at 1 µM in test [9] is over 86%. Besides, the “inhibition zone (IZ)” value in [12] worked out at 14 mm; in [13] it was 19 mm; in [14] it was 19 mm; in test [15], 20 mm.

Source of the values: ChEMBL document CHEMBL1156002, “Synthesis, Raman, FT-IR, NMR spectroscopic characterization, antimicrobial activity, cytotoxicity and DNA binding of new mixed aza-oxo-thia macrocyclic compounds” (2009).
